Source: ChEMBL document CHEMBL1145087 (J Med Chem, 2003)

Legend:
[1] = target: T1, Progesterone receptor (Homo sapiens, UniProt P06401); experiment: Agonistic activity against human progesterone receptor in T47D breast cancer cells; assay type: functional, cell-based
T1 sequence (P06401 whole entry): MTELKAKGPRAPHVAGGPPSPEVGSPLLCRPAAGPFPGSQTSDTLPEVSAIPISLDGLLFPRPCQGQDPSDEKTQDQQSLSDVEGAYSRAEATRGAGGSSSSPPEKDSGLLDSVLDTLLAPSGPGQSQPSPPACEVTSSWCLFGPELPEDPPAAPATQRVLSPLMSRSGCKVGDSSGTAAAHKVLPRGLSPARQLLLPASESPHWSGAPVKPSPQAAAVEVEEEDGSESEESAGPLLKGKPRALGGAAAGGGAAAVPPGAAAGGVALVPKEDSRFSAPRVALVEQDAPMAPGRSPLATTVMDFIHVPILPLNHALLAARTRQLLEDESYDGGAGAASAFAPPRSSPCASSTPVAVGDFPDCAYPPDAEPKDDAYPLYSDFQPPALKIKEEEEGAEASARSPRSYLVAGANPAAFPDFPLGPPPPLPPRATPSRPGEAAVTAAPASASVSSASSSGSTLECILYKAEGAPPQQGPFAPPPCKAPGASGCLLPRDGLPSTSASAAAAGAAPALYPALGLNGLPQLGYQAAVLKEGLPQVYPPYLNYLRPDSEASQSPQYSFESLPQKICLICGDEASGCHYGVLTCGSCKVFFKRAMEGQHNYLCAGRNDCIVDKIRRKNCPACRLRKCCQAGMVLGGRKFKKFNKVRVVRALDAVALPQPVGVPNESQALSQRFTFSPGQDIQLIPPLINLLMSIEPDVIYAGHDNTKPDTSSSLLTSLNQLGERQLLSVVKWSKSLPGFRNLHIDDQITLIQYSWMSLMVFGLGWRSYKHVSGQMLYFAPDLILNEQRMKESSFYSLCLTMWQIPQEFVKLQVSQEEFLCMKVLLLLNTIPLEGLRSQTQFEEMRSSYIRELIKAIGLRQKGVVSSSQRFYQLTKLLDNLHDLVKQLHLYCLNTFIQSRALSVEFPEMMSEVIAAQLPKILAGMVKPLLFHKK

[2] = target: T2, Progesterone receptor (Homo sapiens) (UniProt P06401); experiment: Percent agonistic effect towards human progesterone receptor in T47D breast cancer cells; assay type: functional, cell-based
T2 sequence (whole entry): T1 sequence (P06401 whole entry)

[3] = target: T3, Glucocorticoid receptor (Homo sapiens, UniProt P04150); experiment: Inhibition of Dexamethasone binding to human glucocorticoid receptor expressed in baculovirus […] cells
T3 sequence (P04150 whole entry): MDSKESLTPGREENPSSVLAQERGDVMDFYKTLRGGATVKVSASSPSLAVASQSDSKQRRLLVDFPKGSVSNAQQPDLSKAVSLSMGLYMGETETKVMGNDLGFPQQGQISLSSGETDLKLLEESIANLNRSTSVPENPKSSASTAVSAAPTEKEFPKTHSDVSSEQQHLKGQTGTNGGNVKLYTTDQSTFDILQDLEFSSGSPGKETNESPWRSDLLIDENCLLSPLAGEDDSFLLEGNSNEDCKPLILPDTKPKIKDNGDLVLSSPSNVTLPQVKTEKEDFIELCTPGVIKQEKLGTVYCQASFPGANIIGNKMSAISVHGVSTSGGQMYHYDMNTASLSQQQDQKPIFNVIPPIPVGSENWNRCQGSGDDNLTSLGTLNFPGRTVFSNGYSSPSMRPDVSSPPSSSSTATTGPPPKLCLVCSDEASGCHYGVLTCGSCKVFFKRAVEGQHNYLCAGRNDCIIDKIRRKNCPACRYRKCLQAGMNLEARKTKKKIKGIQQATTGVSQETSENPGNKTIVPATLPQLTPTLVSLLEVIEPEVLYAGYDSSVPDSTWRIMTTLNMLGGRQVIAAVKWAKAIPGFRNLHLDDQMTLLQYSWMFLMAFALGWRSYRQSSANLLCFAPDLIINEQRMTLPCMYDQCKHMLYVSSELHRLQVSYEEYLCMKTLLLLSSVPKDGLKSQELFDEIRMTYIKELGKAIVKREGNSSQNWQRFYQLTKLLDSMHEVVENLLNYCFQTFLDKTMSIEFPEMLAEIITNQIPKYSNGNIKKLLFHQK

[4] = target: T1, Progesterone receptor; experiment: Agonistic activity against human progesterone receptor in CV-1 cells; assay type: functional, cell-based
[5] = target: T2, Progesterone receptor (Homo sapiens); experiment: Percent agonistic effect towards human progesterone receptor in CV-1 cells; assay type: functional, cell-based
[6] = target: T1, Progesterone receptor; experiment: Binding affinity towards human progesterone receptor A isoform using progesterone as radioligand
[7] = species: Homo sapiens; experiment: Relative potency for human androgen and progesterone receptors
[8] = species: Homo sapiens; experiment: Relative potency for human estrogen and progesterone receptors
[9] = species: Homo sapiens; experiment: Relative potency for human glucocorticoid and progesterone receptors
[10] = species: Homo sapiens; experiment: Relative potency for human mineralocorticoid and progesterone receptors
[11] = target: T4, Androgen receptor (Homo sapiens, UniProt P10275)
T4 sequence (P10275 whole entry): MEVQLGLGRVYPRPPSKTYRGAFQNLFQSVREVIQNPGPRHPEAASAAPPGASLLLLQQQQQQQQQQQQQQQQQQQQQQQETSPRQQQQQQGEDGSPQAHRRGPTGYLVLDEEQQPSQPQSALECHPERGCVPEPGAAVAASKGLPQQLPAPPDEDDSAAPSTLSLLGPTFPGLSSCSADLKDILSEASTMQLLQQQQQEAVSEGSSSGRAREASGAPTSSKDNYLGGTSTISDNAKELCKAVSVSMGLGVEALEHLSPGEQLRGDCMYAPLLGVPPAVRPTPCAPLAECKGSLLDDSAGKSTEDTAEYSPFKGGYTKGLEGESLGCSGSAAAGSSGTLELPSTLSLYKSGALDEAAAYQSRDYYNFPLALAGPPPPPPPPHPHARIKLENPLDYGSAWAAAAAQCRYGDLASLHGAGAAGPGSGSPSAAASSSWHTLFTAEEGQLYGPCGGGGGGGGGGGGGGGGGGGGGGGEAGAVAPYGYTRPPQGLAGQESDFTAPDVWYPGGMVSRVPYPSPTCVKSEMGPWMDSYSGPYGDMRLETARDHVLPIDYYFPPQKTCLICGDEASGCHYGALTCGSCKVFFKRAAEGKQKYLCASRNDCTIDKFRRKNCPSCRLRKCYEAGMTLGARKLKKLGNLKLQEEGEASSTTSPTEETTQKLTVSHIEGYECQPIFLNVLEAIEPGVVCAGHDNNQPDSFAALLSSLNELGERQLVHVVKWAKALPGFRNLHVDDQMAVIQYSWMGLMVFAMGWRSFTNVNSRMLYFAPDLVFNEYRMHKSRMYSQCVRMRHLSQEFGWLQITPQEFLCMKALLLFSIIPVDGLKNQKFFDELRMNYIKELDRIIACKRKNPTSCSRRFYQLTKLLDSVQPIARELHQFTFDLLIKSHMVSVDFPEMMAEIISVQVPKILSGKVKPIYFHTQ

[12] = target: T3, Glucocorticoid receptor
[13] = target: T4, Androgen receptor; experiment: biochemical
[14] = target: T5, Estrogen receptor (Homo sapiens, UniProt Q92731+P03372); experiment: Antagonistic efficacy against human estrogen receptor; assay type: functional
Procedure, shortened: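 Cotransfection LUC reporter assay for hER. Antagonist efficacy is the % maximal inhibition of a standard agonist (estradiol is the reference agonist for hER) applied at its EC50.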

[15] = target: T5, Estrogen receptor

| Structure (SMILES) | EC50 [1] | Efficacy [2] | Ki [3] | EC50 [4] | Efficacy [5] | Ki [6] | Ratio [7] | Ratio [8] | Ratio [9] | Ratio [10] | IC50 [11] | IC50 [12] | Ki [13] | Efficacy [14] | IC50 [15] |
| --- | --- | --- | --- | --- | --- | --- | --- | --- | --- | --- | --- | --- | --- | --- | --- |
| CC1=CC(C)(C)Nc2ccc3c(c21)/C(=C/c1ccccc1C)Oc1ccccc1-3 | 28 nM | 45% |  |  |  |  |  |  |  |  |  |  |  |  |  |
| CC1=CC(C)(C)Nc2ccc3c(c21)/C(=C/c1ccccc1C)Oc1ccc(F)cc1-3 | 19 nM | 49% | 236 nM | 3.6 nM | 178% | 0.55 nM | 228 | > 1000 | 181 | > 1000 | 820 nM | 650 nM | > 1000 nM |  |  |
| COc1ccccc1/C=C1\Oc2ccc(F)cc2-c2ccc3c(c21)C(C)=CC(C)(C)N3 | 8 nM | 40% | 277 nM |  | 154% | 3.8 nM | > 1000 | > 1000 | 97 | > 1000 |  | 90 nM | 439 nM | 34% | 1885 nM |
| CC1=CC(C)(C)Nc2ccc3c(c21)/C(=C/c1ccccc1C=O)Oc1ccc(F)cc1-3 | 48 nM | 72% |  | 11 nM | 107% | 2.6 nM |  |  |  |  |  |  |  |  |  |
| CC1=CC(C)(C)Nc2ccc3c(c21)/C(=C/c1ccccc1C#N)Oc1ccc(F)cc1-3 | 97 nM | 62% |  | 11 nM | 78% | 11.4 nM |  |  |  |  |  |  |  |  |  |
| CC1=CC(C)(C)Nc2ccc3c(c21)/C(=C/c1ccccc1N(C)C)Oc1ccc(F)cc1-3 | 26 nM | 59% | 493 nM | 2.7 nM | 172% | 1.2 nM | 556 | > 1000 | 119 | > 1000 | 1500 nM | 320 nM | 819 nM |  |  |
| CC1=CC(C)(C)Nc2ccc3c(c21)/C(=C/c1cccc(F)c1)Oc1c(F)cccc1-3 | 18 nM | 51% |  | 2.7 nM | 170% | 5.5 nM |  |  |  |  |  |  |  |  |  |
| CC1=CC(C)(C)Nc2ccc3c(c21)/C(=C/c1ccccc1C(F)(F)F)Oc1ccc(F)cc1-3 | 161 nM | 56% |  | 14 nM | 127% | 45.5 nM |  |  |  |  |  |  |  |  |  |
| CC1=CC(C)(C)Nc2ccc3c(c21)/C(=C/c1ccncc1)Oc1ccc(F)cc1-3 | 4.9 nM | 49% |  | 5.8 nM | 105% | 1.5 nM |  |  |  |  |  |  |  |  |  |
| CC1=CC(C)(C)Nc2ccc3c(c21)/C(=C/c1ccccc1Cl)Oc1ccc(F)cc1-3 |  |  |  |  | 146% | 22.4 nM |  |  |  |  |  |  |  |  |  |
| CC1=CC(C)(C)Nc2ccc3c(c21)/C(=C/c1ccccc1OC(F)(F)F)Oc1ccc(F)cc1-3 | 190 nM | 56% |  | 11 nM | 136% | 6.4 nM |  |  |  |  |  |  |  |  |  |
| CC1=CC(C)(C)Nc2ccc3c(c21)/C(=C/c1ccccc1F)Oc1ccc(F)cc1-3 | 29 nM | 47% |  |  | 190% | 0.62 nM |  |  |  |  |  |  |  |  |  |
| CC1=CC(C)(C)Nc2ccc3c(c21)/C(=C/c1ncccc1C)Oc1ccc(F)cc1-3 | 12 nM | 49% | 874 nM | 4.5 nM | 125% | 0.42 nM |  | > 1000 |  | > 1000 | 203 nM | 188 nM | > 1000 nM |  |  |
| CC1=CC(C)(C)Nc2ccc3c(c21)/C(=C/c1ccccc1)Oc1ccc(F)cc1-3 | 28 nM | 55% | 207 nM |  | 176% | 0.62 nM | 121 | > 1000 | 387 | > 1000 | 640 nM | 2050 nM | > 1000 nM |  |  |
| CC1=CC(C)(C)Nc2ccc3c(c21)/C(=C/c1ccccc1C(C)C)Oc1ccc(F)cc1-3 | 54 nM | 43% |  | 4 nM | 156% | 1.9 nM |  |  |  |  |  |  |  |  |  |
| CCCc1ccccc1/C=C1\Oc2ccc(F)cc2-c2ccc3c(c21)C(C)=CC(C)(C)N3 | 59 nM | 46% |  | 4.5 nM | 123% | 1.6 nM |  |  |  |  |  |  |  |  |  |
| CSc1ccccc1/C=C1\Oc2ccc(F)cc2-c2ccc3c(c21)C(C)=CC(C)(C)N3 | 41 nM | 53% | 386 nM | 6.2 nM | 132% | 0.59 nM | > 1000 | > 1000 | 139 | > 1000 |  | 860 nM | > 1000 nM |  |  |
| CC1=CC(C)(C)Nc2ccc3c(c21)/C(=C/c1ccc(F)cc1)Oc1c(F)cccc1-3 | 8 nM | 36% |  | 4 nM | 175% | 0.71 nM |  |  |  |  |  |  |  |  |  |
| CC1=CC(C)(C)Nc2ccc3c(c21)/C(=C/c1ccccn1)Oc1ccc(F)cc1-3 | 44 nM | 40% |  | 15 nM | 50% | 9.2 nM |  |  |  |  |  |  |  |  |  |
| CC1=CC(C)(C)Nc2ccc3c(c21)/C(=C/c1ccccc1Br)Oc1ccc(F)cc1-3 | 50 nM | 37% |  | 9 nM | 147% | 16.4 nM |  |  |  |  |  |  |  |  |  |
